The source made the active and inactive calls. The calls are words filed in the database; no cut-off is given here.
Experiments:
Mus musculus [1] = assay: Analgesic activity in sc dosed Swiss-Webster mouse after 30 mins; assay type: functional; details: 0.5 h
Mus musculus [2] = assay: Analgesic activity in Swiss-Webster mouse assessed as time required for sustainance of activity at 100 mg/kg, sc; assay type: functional; details: route subcutaneous
Mus musculus [3] = assay: Inhibition of morphine sulfate-induced analgesic activity in Swiss-Webster mouse at 100 mg/kg, sc after 1 hr; assay type: functional, organism-based; design: dose 100 mg/kg
Procedure, shortened: (§1)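 Male Swiss-Webster mice, 20–25 g. Challenge was 10 mg/kg morphine sulfate in 8–10 mice, read by the modified D'Amour–Smith test. Where block was seen, morphine ED50 (95% limits) was found by Litchfield–Wilcoxon.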

Mus musculus [4] = assay: Analgesic activity in sc dosed Swiss-Webster mouse time of peak effect; assay type: functional
Mus musculus [5] = assay: Analgesic activity in Swiss-Webster mouse assessed as time required for sustainance of activity at 40 mg/kg, sc; assay type: functional; details: route subcutaneous
Mus musculus [6] = assay: Inhibition of morphine sulfate-induced analgesic activity in Swiss-Webster mouse at 40 mg/kg, sc after 3 hrs; assay type: functional, organism-based; design: dose 40 mg/kg; procedure, shortened: as §1
Mus musculus [7] = assay: Inhibition of morphine sulfate-induced analgesic activity in Swiss-Webster mouse at 5.3 mg/kg, sc after 3 hrs; assay type: functional, organism-based; design: dose 5.3 mg/kg; procedure, shortened: as §1
Mus musculus [8] = assay: Analgesic activity in Swiss-Webster mouse assessed as time required for sustainance of activity at 5.3 mg/kg, sc; assay type: functional; details: route subcutaneous
Mus musculus [9] = species: Mus musculus; assay: Narcotic agonist activity in morphine-dependent mouse assessed as suppression of abstinence; assay type: functional, organism-based
Procedure, shortened: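 Single-dose suppression test in morphine-dependent mice after withdrawal (method of Takemori et al.); compound given sc.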

Mus musculus [10] = assay: Analgesic activity in Swiss-Webster mouse assessed as time required for sustainance of activity at 20 mg/kg, sc; assay type: functional; details: route subcutaneous
Mus musculus [11] = assay: Ratio of morphine ED50 to compound ED50 for sc dosed Swiss-Webster mouse; assay type: functional
Mus musculus [12] = assay: Analgesic activity in Swiss-Webster mouse assessed as time required for sustainance of activity at 2.6 mg/kg, sc; assay type: functional; details: route subcutaneous
Mus musculus [13] = assay: Inhibition of morphine sulfate-induced analgesic activity in Swiss-Webster mouse at 2.6 mg/kg, sc after 2.5 hrs; assay type: functional, organism-based; design: dose 2.6 mg/kg; procedure, shortened: as §1
Mus musculus [14] = assay: Inhibition of morphine sulfate-induced analgesic activity in Swiss-Webster mouse at 100 mg/kg, sc after 3 hrs; assay type: functional, organism-based; design: dose 100 mg/kg; procedure, shortened: as §1
Mus musculus [15] = assay: Inhibition of morphine sulfate-induced analgesic activity in Swiss-Webster mouse at 100 mg/kg, sc after 2 hrs; assay type: functional, organism-based; design: dose 100 mg/kg; procedure, shortened: as §1
Mus musculus [16] = assay: Analgesic activity in Swiss-Webster mouse assessed as time required for sustainance of activity at 50 mg/kg, sc; assay type: functional; details: route subcutaneous
Mus musculus [17] = assay: Inhibition of morphine sulfate-induced analgesic activity in Swiss-Webster mouse at 50 mg/kg, sc after 2 hrs; assay type: functional, organism-based; design: dose 50 mg/kg; procedure, shortened: as §1
Mus musculus [18] = assay: Analgesic activity in Swiss-Webster mouse assessed as time required for sustainance of activity at 2.7 mg/kg, sc; assay type: functional; details: route subcutaneous
Mus musculus [19] = assay: Analgesic activity in Swiss-Webster mouse assessed as time required for sustainance of activity at 5 mg/kg, sc; assay type: functional; details: route subcutaneous
Mus musculus [20] = assay: Analgesic activity in Swiss-Webster mouse assessed as time required for sustainance of activity at 0.81 mg/kg, sc; assay type: functional; details: route subcutaneous
Mus musculus [21] = assay: Inhibition of morphine sulfate-induced analgesic activity in Swiss-Webster mouse at 0.81 mg/kg, sc after 2.5 hrs; assay type: functional, organism-based; design: dose 0.81 mg/kg; procedure, shortened: as §1

| SMILES | ED50 (Mus musculus [1]) | Time (Mus musculus [2]) | Time (Mus musculus [4]) | further results |
| --- | --- | --- | --- | --- |
| CCOC(=O)CCC(=O)Nc1ccccc1CCN1CC[C@]23CCCC[C@H]2[C@H]1Cc1ccc(O)cc13 | > 100 mg/kg | 1 h |  | inhibition (Mus musculus [3]): Active |
| CCOC(=O)CCC(=O)Nc1cccc(CCN2CC[C@]34CCCC[C@H]3[C@H]2Cc2ccc(O)cc24)c1 | 6 mg/kg |  | 60 min | Time (Mus musculus [5]): 3 h; inhibition (Mus musculus [6]): Active |
| O=C(CBr)Nc1cccc(CCN2CC[C@]34CCCC[C@H]3[C@H]2Cc2ccc(O)cc24)c1 | 0.58 mg/kg |  | 30 min | inhibition (Mus musculus [7]): Active; Time (Mus musculus [8]): 3 h |
| CCOC(=O)/C=C/C(=O)Nc1cccc(CCN2CC[C@]34CCCC[C@H]3[C@H]2Cc2ccc(O)cc24)c1 | 5.6 mg/kg |  | 60 min | inhibition (Mus musculus [9]): Active; Time (Mus musculus [10]): 3 h |
| CCOC(=O)/C=C/C(=O)Nc1ccc(CCN2CC[C@]34CCCC[C@H]3[C@H]2Cc2ccc(O)cc24)cc1 | 1.2 mg/kg |  | 60 min | Ratio ED50 (Mus musculus [11]): 4; Time (Mus musculus [12]): 2.5 h; inhibition (Mus musculus [13]): Active |
| O=C(CBr)Nc1ccc(CCCN2CC[C@]34CCCC[C@H]3[C@H]2Cc2ccc(O)cc24)cc1 | > 100 mg/kg | 1 h |  | inhibition (Mus musculus [3]): Active |
| CC(=O)Oc1ccc2c(c1)[C@@]13CCCC[C@H]1[C@@H](C2)N(CCCc1ccccc1N1C(=O)C=CC1=O)CC3 | 48.4 mg/kg | 3 h | 30 min | inhibition (Mus musculus [14]): Active |
| CCOC(=O)CCC(=O)Nc1ccc(CCCN2CC[C@]34CCCC[C@H]3[C@H]2Cc2ccc(O)cc24)cc1 | 78.2 mg/kg | 2 h | 30 min | inhibition (Mus musculus [15]): Active |
| CN1CC[C@]23c4c5ccc(O)c4O[C@H]2[C@@H](O)C=C[C@H]3[C@H]1C5.CN1CC[C@]23c4c5ccc(O)c4O[C@H]2[C@@H](O)C=C[C@H]3[C@H]1C5.O=S(=O)(O)O | 4.9 mg/kg |  | 30 min |  |
| CC(=O)Oc1ccc2c(c1)[C@@]13CCCC[C@H]1[C@@H](C2)N(CCCc1ccc(N2C(=O)C=CC2=O)cc1)CC3 | > 50 mg/kg |  |  | Time (Mus musculus [16]): 2 h; inhibition (Mus musculus [17]): Active |
| CCOC(=O)CCC(=O)Nc1ccc(CCN2CC[C@]34CCCC[C@H]3[C@H]2Cc2ccc(O)cc24)cc1 | 0.71 mg/kg |  | 60 min | inhibition (Mus musculus [9]): Active; Ratio ED50 (Mus musculus [11]): 4; Time (Mus musculus [18]): 4 h |
| CCOC(=O)/C=C/C(=O)Nc1ccc(CCCN2CC[C@]34CCCC[C@H]3[C@H]2Cc2ccc(O)cc24)cc1 | 28.4 mg/kg | 2 h | 30 min | inhibition (Mus musculus [15]): Active |
| CC(=O)Oc1ccc2c(c1)[C@@]13CCCC[C@H]1[C@@H](C2)N(CCc1ccc(N2C(=O)C=CC2=O)cc1)CC3 | 0.59 mg/kg |  | 30 min | inhibition (Mus musculus [9]): Active; Time (Mus musculus [19]): 4 h |
| O=C(CBr)Nc1ccc(CCN2CC[C@]34CCCC[C@H]3[C@H]2Cc2ccc(O)cc24)cc1 | 0.13 mg/kg |  | 30 min | Ratio ED50 (Mus musculus [11]): 4; Time (Mus musculus [20]): 2.5 h; inhibition (Mus musculus [21]): Active |
| Br.CC1C2Cc3ccc(O)cc3C1(C)CCN2CCc1ccccc1 (stereo unspecified) [PHENAZOCINE HYDROBROMIDE] | 0.53 mg/kg |  | 30 min |  |
